Our source for the IC50 values is ChEMBL document CHEMBL1132120, “Identification of highly selective inhibitors of collagenase-1 from combinatorial libraries of diketopiperazines” (J Med Chem, 1999).

pIC50: −log10 of the molar value.

In experiment [1] the target is Matrix metalloproteinase-9 (Homo sapiens, UniProt P14780). The experiment in a line: Inhibitory activity against Matrix metalloprotease-9. The arrangement: species or system Komagataella pastoris. Put shortly:
(§1)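 Recombinant enzymes: C-terminally truncated collagenase-1, gelatinase-B and stromelysin. IC50 from nonlinear fit of rate versus inhibitor concentration to v = V0/(1+[I]/IC50). Values are the average of two or more independent determinations, SD ±20% or better.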

Another experiment has as its target T1, Interstitial collagenase (Homo sapiens, UniProt P03956).
T1 sequence (P03956 whole entry): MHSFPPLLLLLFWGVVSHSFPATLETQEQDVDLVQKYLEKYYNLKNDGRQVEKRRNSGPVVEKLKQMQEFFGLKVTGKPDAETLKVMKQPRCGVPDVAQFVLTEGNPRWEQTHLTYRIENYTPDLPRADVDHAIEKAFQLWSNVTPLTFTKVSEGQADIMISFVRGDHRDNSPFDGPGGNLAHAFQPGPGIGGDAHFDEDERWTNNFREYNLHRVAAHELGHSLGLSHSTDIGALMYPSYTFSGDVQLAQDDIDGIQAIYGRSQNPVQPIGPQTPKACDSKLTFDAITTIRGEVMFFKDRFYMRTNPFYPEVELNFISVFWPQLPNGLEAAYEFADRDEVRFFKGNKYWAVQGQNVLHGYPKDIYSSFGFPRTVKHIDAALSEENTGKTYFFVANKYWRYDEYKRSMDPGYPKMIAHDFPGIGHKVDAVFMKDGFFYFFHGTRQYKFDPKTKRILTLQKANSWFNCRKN
The experiment can be described thus: Inhibitory activity against Matrix metalloprotease-1. Put shortly: as §1

The nature of experiment [2]: Inhibitory activity against stromelysin. Put shortly:
as §1

Matrix metalloproteinase-9, sequence (P14780 whole entry, the tested form may be a part): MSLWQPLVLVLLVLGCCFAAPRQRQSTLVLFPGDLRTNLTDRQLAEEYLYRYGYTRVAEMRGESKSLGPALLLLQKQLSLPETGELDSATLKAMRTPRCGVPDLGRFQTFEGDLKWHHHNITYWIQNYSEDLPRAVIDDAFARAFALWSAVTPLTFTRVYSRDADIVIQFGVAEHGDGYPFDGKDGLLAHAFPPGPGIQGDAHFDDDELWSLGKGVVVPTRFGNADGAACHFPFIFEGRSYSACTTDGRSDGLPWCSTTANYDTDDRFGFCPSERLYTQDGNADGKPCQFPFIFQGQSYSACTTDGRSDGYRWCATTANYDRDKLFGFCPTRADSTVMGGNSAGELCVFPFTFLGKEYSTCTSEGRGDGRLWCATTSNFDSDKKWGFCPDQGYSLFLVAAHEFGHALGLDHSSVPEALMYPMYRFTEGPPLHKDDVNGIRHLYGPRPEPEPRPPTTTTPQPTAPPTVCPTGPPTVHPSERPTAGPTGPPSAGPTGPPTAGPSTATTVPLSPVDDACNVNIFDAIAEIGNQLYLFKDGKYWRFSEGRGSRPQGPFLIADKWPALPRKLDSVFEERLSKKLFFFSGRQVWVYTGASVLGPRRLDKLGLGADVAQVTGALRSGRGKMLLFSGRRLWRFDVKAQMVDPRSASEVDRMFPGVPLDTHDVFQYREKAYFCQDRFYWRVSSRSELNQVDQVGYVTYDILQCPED

On to `CC(C)(C)NC(=O)C(C1CC1)N1C(=O)[C@H](CS)NC(=O)[C@@H]1Cc1ccc([N+](=O)[O-])cc1` (some centres undefined), for which the pIC50 (usually the IC50 on a negative log10 scale, so that one unit is a factor of ten) in experiment [1] was 5.93; at Interstitial collagenase, 7.43.
Take `CC(C)(C)NC(=O)C(Cc1ccccc1)N1C(=O)[C@H](CS)NC(=O)[C@@H]1Cc1ccc([N+](=O)[O-])cc1` (some centres undefined): the pIC50 is 5.92 in experiment [1] and 7.43 against Interstitial collagenase.
In the case of `CCCN1C(=O)[C@H](CS)NC(=O)[C@@H]1Cc1ccc([N+](=O)[O-])cc1`, the pIC50 in experiment [1] is 5.54; in experiment [2], below 4.70; against Interstitial collagenase, 7.19.
`O=C1N[C@@H](CS)C(=O)N(Cc2ccc3ccccc3n2)[C@H]1Cc1ccc([N+](=O)[O-])cc1`: the pIC50 in experiment [1] was 5.77; in experiment [2], below 4.70; at Interstitial collagenase, 7.13.
Regarding `CC(C)(C)NC(=O)C(c1ccccc1)N1C(=O)[C@H](CS)NC(=O)[C@@H]1Cc1ccc([N+](=O)[O-])cc1` (some centres undefined), the pIC50 in experiment [1] was 5.89; against Interstitial collagenase it was 7.60.
With `CCCN1C(=O)[C@H](CS)NC(=O)[C@@H]1Cc1ccc(NC(C)=O)cc1`, the negative-log IC50 (pIC50) (in experiment [1]; in experiment [2]; against Interstitial collagenase) was below 4.40 in each case.
`CC(C)(C)NC(=O)C(c1ccc(-c2ccccc2)cc1)N1C(=O)[C@H](CS)NC(=O)[C@@H]1Cc1ccc([N+](=O)[O-])cc1` (some centres undefined): the values for the negative logarithm of the IC50 (pIC50) (in experiment [1]; against Interstitial collagenase) were 5.37 and 6.99, respectively.
Taken in the same sequence, the figures for `COc1ccc(C(C(=O)NC(C)(C)C)N2C(=O)[C@H](CS)NC(=O)[C@@H]2Cc2ccc([N+](=O)[O-])cc2)cc1` (some centres undefined) were 5.89 and 7.68.
As for `CCc1ccc(C(C(=O)NC(C)(C)C)N2C(=O)[C@H](CS)NC(=O)[C@@H]2Cc2ccc([N+](=O)[O-])cc2)cc1` (some centres undefined), the pIC50 in experiment [1] is 5.59; at Interstitial collagenase, 7.39.
On to `CCCCCCCC(C(=O)NC(C)(C)C)N1C(=O)[C@H](CS)NC(=O)[C@@H]1Cc1ccc([N+](=O)[O-])cc1` (some centres undefined), for which the negative-log IC50 (pIC50) is 5.82 in experiment [1] and 7.44 against Interstitial collagenase.
For `COc1ccc(CSC[C@H]2C(=O)N[C@@H](CS)C(=O)N2Cc2ccc(OC)cc2)cc1`, the results for the negative logarithm of the IC50 (pIC50) (in experiment [1]; in experiment [2]; against Interstitial collagenase) were 7.28, 5.96 and 6.51, respectively.
Regarding `CCCCOc1ccc(C(C(=O)NC(C)(C)C)N2C(=O)[C@H](CS)NC(=O)[C@@H]2Cc2ccc([N+](=O)[O-])cc2)cc1` (some centres undefined), the results for the pIC50 (in experiment [1]; against Interstitial collagenase) were 5.49 and 7.14, respectively.
With `CC(C)(C)NC(=O)C(c1ccc(Oc2ccccc2)cc1)N1C(=O)[C@H](CS)NC(=O)[C@@H]1Cc1ccc([N+](=O)[O-])cc1` (some centres undefined), the pIC50 in experiment [1] is 5.36; on Interstitial collagenase, 6.97.
For `CC(C)CC(C(=O)NC(C)(C)C)N1C(=O)[C@H](CS)NC(=O)[C@@H]1Cc1ccc([N+](=O)[O-])cc1` (some centres undefined), the results for the negative-log IC50 (pIC50) (in experiment [1]; on Interstitial collagenase) were 6.24 and 7.62, respectively.
As for `COc1ccc(CN2C(=O)[C@H](CS)NC(=O)[C@@H]2Cc2ccc([N+](=O)[O-])cc2)cc1`, the pIC50 is 5.92 in experiment [1], below 4.40 in experiment [2] and 7.33 on Interstitial collagenase.
Turning to `COc1ccc(CN2C(=O)[C@H](CS)NC(=O)[C@@H]2Cc2ccccc2)cc1`, the figures for the pIC50 (in experiment [1]; in experiment [2]; at Interstitial collagenase) were 6.40, 5.40 and 6.96, respectively.
In experiment [2], `COc1ccc(CN2C(=O)[C@H](CS)NC(=O)[C@@H]2CC2CCCCC2)cc1` gave a pIC50 of 5.42.
